Experimental data taken from ChEMBL document CHEMBL1127578, “Phospholipase C inhibitors: a new class of cytotoxic agents” (J Med Chem, 1994).
≈ marks a conversion by molar mass, not a printed value.

How the values were obtained:
[1] = Inhibitory activity against phospholipase C isolated from human melanoma
Method in brief: (§1)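 PI-specific PLC partially purified from RPMI 7272 human melanoma xenografts in nude mice (Q-Sepharose then heparin-Sepharose, 0.35 M NaCl eluate), 20–30 μg protein. Enzyme preincubated with compound 5 min at 37 °C in 25 mM imidazole pH 7.2, 100 mM KCl, 1 mM CaCl2, 0.8 mg/mL deoxycholate. Reaction started with 1 mM phosphatidylinositol, run 15 min at 37 °C, stopped with EDTA.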

[2] = pKa value was determined; type: physicochemical
[3] = Inhibitory activity against phospholipase C isolated from human melanoma; IN-Inactive; method in brief: as §1

CCCCCCCCCCCCCCCC(=O)Oc1ccc2oc(=O)c([N+](=O)[O-])cc2c1
IC50 [1]: 28.5 µg/mL (≈ 64 µM)

C=CCCCCCCCCOc1ccc2oc(=O)c([N+](=O)[O-])cc2c1
IC50 [1]: 45.1 µg/mL (≈ 131 µM)

CCCCOc1ccc2oc(=O)c([N+](=O)[O-])cc2c1
IC50 [1]: 33.9 µg/mL (≈ 129 µM)

O=[N+]([O-])C1=Cc2ccccc2OC1Nc1cccc([N+](=O)[O-])c1 (stereo unspecified)
IC50 [1]: 7.5 µg/mL (≈ 23.9 µM)
pKa [2]: 2.47

O=[N+]([O-])C1=Cc2ccccc2OC1N1CCOCC1 (stereo unspecified)
IC50 [1]: 5 µg/mL (≈ 19.1 µM)
pKa [2]: 8.33

CCCCCCCOc1ccc2oc(=O)c([N+](=O)[O-])cc2c1
IC50 [3]: Not Active

O=c1oc2ccccc2cc1[N+](=O)[O-]
IC50 [1]: 16.1 µg/mL (≈ 84.2 µM)

O=c1oc2c(O)cccc2cc1[N+](=O)[O-]
IC50 [1]: 24.8 µg/mL (≈ 120 µM)

CC(=O)Oc1ccc2oc(=O)c([N+](=O)[O-])cc2c1
IC50 [1]: 16 µg/mL (≈ 64.2 µM)

O=[N+]([O-])C1=Cc2ccccc2OC1Nc1ccccc1 (stereo unspecified)
IC50 [1]: 11.7 µg/mL (≈ 43.6 µM)
pKa [2]: 4.4

CCCCCCCCCCCCOc1ccc2oc(=O)c([N+](=O)[O-])cc2c1
IC50 [1]: 68.6 µg/mL (≈ 183 µM)

O=c1oc2ccc(OCCCCCCCCO)cc2cc1[N+](=O)[O-]
IC50 [1]: 9.6 µg/mL (≈ 28.6 µM)

O=[N+]([O-])C1=Cc2ccccc2OC1Nc1ccc([N+](=O)[O-])cc1 (stereo unspecified)
IC50 [1]: 14.4 µg/mL (≈ 46 µM)
pKa [2]: 1

CCCCCCCC(=O)Oc1ccc2cc([N+](=O)[O-])c(=O)oc2c1
IC50 [3]: Not Active

C=CCCCCCCCCC(=O)Oc1ccc2oc(=O)c([N+](=O)[O-])cc2c1
IC50 [1]: 3.2 µg/mL (≈ 8.57 µM)

CCCCCCCC(=O)Oc1ccc2oc(=O)c([N+](=O)[O-])cc2c1
IC50 [1]: 4.3 µg/mL (≈ 12.9 µM)

O=[N+]([O-])C1=Cc2ccccc2OC1Nc1ccccc1[N+](=O)[O-] (stereo unspecified)
IC50 [1]: 6 µg/mL (≈ 19.2 µM)
pKa [2]: -0.26

CC(=O)Oc1cccc2cc([N+](=O)[O-])c(=O)oc12
IC50 [1]: 36 µg/mL (≈ 144 µM)

CCCCCCOc1ccc2oc(=O)c([N+](=O)[O-])cc2c1
IC50 [3]: Not Active

COc1cccc(NC2Oc3ccccc3C=C2[N+](=O)[O-])c1 (stereo unspecified)
IC50 [1]: 6.6 µg/mL (≈ 22.1 µM)
pKa [2]: 4.2

CCCCCCCCCCCCCCCC(=O)Oc1ccc2cc([N+](=O)[O-])c(=O)oc2c1
IC50 [3]: Not Active

O=c1oc2ccc(O)cc2cc1[N+](=O)[O-]
IC50 [1]: 10.9 µg/mL (≈ 52.6 µM)

CCCCCCCCCCCCCCCC(=O)Oc1cccc2cc([N+](=O)[O-])c(=O)oc12
IC50 [1]: 47 µg/mL (≈ 105 µM)

O=c1oc2cc(O)ccc2cc1[N+](=O)[O-]
IC50 [3]: Not Active

CC(=O)Oc1ccc2cc([N+](=O)[O-])c(=O)oc2c1
IC50 [3]: Not Active

CC(C)Oc1ccc2oc(=O)c([N+](=O)[O-])cc2c1
IC50 [1]: 23.5 µg/mL (≈ 94.3 µM)

COc1ccc2oc(=O)c([N+](=O)[O-])cc2c1
IC50 [1]: 31 µg/mL (≈ 140 µM)

CCCCCCCC(=O)Oc1cccc2cc([N+](=O)[O-])c(=O)oc12
IC50 [1]: 17 µg/mL (≈ 51 µM)

CCCCCCCCCCOc1ccc2oc(=O)c([N+](=O)[O-])cc2c1
IC50 [3]: Not Active

COc1ccccc1NC1Oc2ccccc2C=C1[N+](=O)[O-] (stereo unspecified)
IC50 [1]: 4.5 µg/mL (≈ 15.1 µM)
pKa [2]: 2.52

COc1ccc(NC2Oc3ccccc3C=C2[N+](=O)[O-])cc1 (stereo unspecified)
IC50 [1]: 12.9 µg/mL (≈ 43.2 µM)
pKa [2]: 5.31

O=[N+]([O-])C1=Cc2ccccc2OC1n1cccn1 (stereo unspecified)
IC50 [1]: 21 µg/mL (≈ 86.3 µM)
pKa [2]: 2.48
